# In ChEMBL document CHEMBL1914325, “Largazole and analogues with modified metal-binding motifs targeting histone deacetylases: synthesis and biological evaluation” (2011):
# The source made the active and inactive calls. The rule behind the calls is not given here.
# Legend:
# [1] = target: Histone deacetylase 1 (Homo sapiens) (UniProt Q13547); experiment: Inhibition of HDAC1 in human HCT116 cells assessed as increase in histone H3 acetylation at 10 nM after 24 hrs by Western blot analysis; format: cell-based; settings: HCT-116
# Chain of Histone deacetylase 1 (Homo sapiens) (Q13547 whole entry): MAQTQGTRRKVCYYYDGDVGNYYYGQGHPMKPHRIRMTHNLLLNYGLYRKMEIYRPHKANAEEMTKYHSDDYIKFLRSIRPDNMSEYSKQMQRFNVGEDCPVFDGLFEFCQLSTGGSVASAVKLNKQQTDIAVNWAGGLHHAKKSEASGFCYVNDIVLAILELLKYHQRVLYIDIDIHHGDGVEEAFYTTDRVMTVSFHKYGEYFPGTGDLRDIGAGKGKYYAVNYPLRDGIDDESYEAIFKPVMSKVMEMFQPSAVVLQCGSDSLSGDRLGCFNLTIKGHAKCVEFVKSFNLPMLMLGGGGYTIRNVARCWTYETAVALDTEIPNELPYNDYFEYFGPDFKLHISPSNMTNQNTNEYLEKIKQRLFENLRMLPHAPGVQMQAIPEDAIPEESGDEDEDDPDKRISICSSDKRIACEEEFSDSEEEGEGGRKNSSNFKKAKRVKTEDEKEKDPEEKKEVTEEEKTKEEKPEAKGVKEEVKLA
# Procedure, shortened: (§1)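 HCT116 cells treated 24 h with 10 nM, 100 nM or 1 µM compound, with DMSO as vehicle control. Acetylation of histone or α-tubulin was measured by Western blot of whole-cell lysates, detected with infrared dye-conjugated secondary antibodies and infrared scanning.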
# [2] = target: Histone deacetylase 1 (Homo sapiens) (UniProt Q13547); experiment: Inhibition of HDAC1 in human HCT116 cells assessed as increase in histone H3 acetylation at 1 uM after 24 hrs by Western blot analysis; format: cell-based; settings: HCT-116; procedure, shortened: as §1
# [3] = target: T1, Protein deacetylase HDAC6 (Homo sapiens) (UniProt Q9UBN7); experiment: Inhibition of HDAC6 in human HCT116 cells assessed as increase in alpha tubulin acetylation at 0.01 to 1 uM after 24 hrs by Western blot analysis; format: cell-based; settings: HCT-116; procedure, shortened: as §1
# T1 sequence (whole entry): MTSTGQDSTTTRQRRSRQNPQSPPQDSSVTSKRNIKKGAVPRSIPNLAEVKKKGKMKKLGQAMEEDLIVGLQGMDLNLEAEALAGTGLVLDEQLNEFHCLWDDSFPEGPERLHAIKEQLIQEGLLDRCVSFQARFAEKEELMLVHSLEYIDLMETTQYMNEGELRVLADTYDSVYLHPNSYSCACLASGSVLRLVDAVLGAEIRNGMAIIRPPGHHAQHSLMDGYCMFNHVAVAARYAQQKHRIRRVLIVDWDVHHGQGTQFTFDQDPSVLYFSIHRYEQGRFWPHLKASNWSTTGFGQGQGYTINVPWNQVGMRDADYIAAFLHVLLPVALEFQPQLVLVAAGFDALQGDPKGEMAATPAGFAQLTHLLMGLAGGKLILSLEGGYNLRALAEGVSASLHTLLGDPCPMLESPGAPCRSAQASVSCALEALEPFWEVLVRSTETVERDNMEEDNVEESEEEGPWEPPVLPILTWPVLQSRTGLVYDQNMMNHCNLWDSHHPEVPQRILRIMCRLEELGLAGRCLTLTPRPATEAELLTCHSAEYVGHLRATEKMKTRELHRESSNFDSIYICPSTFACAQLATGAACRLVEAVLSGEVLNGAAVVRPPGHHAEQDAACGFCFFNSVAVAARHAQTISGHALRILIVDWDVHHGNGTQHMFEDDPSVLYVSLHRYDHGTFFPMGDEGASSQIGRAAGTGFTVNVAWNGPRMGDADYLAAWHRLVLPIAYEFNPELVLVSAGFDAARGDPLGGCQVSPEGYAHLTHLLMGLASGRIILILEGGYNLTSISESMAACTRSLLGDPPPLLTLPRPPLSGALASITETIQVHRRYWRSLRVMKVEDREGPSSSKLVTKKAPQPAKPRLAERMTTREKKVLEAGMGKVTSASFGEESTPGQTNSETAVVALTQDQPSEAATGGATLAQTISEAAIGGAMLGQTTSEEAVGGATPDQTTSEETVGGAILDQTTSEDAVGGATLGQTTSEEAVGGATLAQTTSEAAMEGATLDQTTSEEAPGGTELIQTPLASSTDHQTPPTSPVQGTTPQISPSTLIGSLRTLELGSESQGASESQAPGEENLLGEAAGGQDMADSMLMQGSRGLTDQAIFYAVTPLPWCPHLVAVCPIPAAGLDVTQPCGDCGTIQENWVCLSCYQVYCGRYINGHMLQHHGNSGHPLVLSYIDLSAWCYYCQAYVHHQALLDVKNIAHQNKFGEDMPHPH
# HCT-116 [4] = experiment: Growth inhibition of human HCT116 cells at 5 uM after 96 hrs by MTS assay; format: functional, cell-based
# Procedure, shortened: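 HCT116 cells seeded at 3 × 10^4 cells/well in quadruplicate and left to attach overnight. Medium was replaced with fresh medium containing compound at 10 nM, 100 nM, 1 µM or 5 µM, then incubated 96 h at 37 °C in 5% CO2. MTS reagent was added for 1.5 h at 37 °C and absorbance read at 490 nm.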
# [5] = target: Histone deacetylase 1 (Homo sapiens) (UniProt Q13547); experiment: Inhibition of recombinant HDAC1 at 1 uM after 1 hr by fluorimetric assay
# Procedure, shortened: (§2)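 Fluor de Lys fluorimetric deacetylase assay run per the kit protocol. Inhibitor, enzyme and substrate were incubated 1 h, then developer was added and incubated before reading. Recombinant HDAC1 or HDAC6 was tested at 1 µM inhibitor; HeLa nuclear extract served as the class 1/2 HDAC source. Analogue + substrate + developer was the signal control. Three experiments, each in triplicate; SD of triplicates.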
# [6] = target: Histone deacetylase 1 (Homo sapiens) (UniProt Q13547); experiment: Inhibition of HDAC1 from human HeLa nuclear extract after 1 hr by fluorimetric assay; procedure, shortened: as §2
# [7] = target: T1, Protein deacetylase HDAC6 (Homo sapiens); experiment: Inhibition of recombinant HDAC6 at 1 uM after 1 hr by fluorimetric assay; procedure, shortened: as §2
# [8] = target: T1, Protein deacetylase HDAC6 (Homo sapiens); experiment: Inhibition of recombinant human HDAC6 after 1 hr by fluorimetric assay
# HCT-116 [9] = experiment: Growth inhibition of human HCT116 cells after 96 hrs by MTS assay; format: functional; settings: HCT-116, 96 h
# Procedure, shortened: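 HCT116 cells seeded at 3 × 10^4 cells/well in quadruplicate and allowed to attach overnight. Medium then replaced with fresh medium containing compound (10 nM, 100 nM, 1 µM, 5 µM). Cells incubated 96 h at 37 °C, 5% CO2. MTS reagent (CellTiter 96 One Solution) added for 1.5 h at 37 °C, then absorbance read at 490 nm. GI50 estimated from the growth curves.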
# [10] = target: Histone deacetylase 1 (Homo sapiens) (UniProt Q13547); settings: HCT-116, 100 nM
SMILES,inhibition [1],inhibition [2],inhibition [3],growth inhibition (GI) (HCT-116 [4]),inhibition [5],inhibition [6],inhibition [7] [%],inhibition [8],GI50 (HCT-116 [9]) [nM],inhibition [10]
CC(C)[C@@H]1NC(=O)[C@]2(C)CSC(=N2)c2csc(n2)CNC(=O)C[C@@H](/C=C/CCSCc2cccs2)OC1=O,inactive,Active,inactive,Active,80%,Active,50,Active,–,–
CC(C)[C@@H]1NC(=O)[C@]2(C)CSC(=N2)c2csc(n2)CNC(=O)C[C@@H](/C=C/CCSCc2ccccc2O)OC1=O,inactive,–,inactive,Active,30%,Active,50,Active,–,–
CC(C)[C@@H]1NC(=O)[C@]2(C)CSC(=N2)c2csc(n2)CNC(=O)C[C@@H](/C=C/CCSCc2ccccn2)OC1=O,inactive,Active,inactive,–,80%,Active,50,Active,1000,–
CCCCCCCC(=O)SCC/C=C/[C@@H]1CC(=O)NCc2nc(cs2)C2=N[C@@](C)(CS2)C(=O)N[C@@H](C(C)C)C(=O)O1 [LARGAZOLE],inactive,–,inactive,–,Active,Active,50,Active,10,Active
